In ChEMBL document CHEMBL1137681, “Design, synthesis and characterization of N9/N7-substituted 6-aminopurines as VEGF-R and EGF-R inhibitors” (Eur J Med Chem, 2009):
The source made the active and inactive calls. The rule behind the calls is not given here.

Assays:
[1] = target: Epidermal growth factor receptor (Homo sapiens, UniProt P00533); experiment: Inhibition of EGFR up to 100 uM
Procedure, shortened: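 Buffer: HEPES-NaOH pH 7.5, Mg2+/Mn2+, vanadate, DTT, PEG20000, 1% DMSO. Incubated 30 °C for 80 min, stopped with 2% H3PO4, washed, and scintillation-counted. IC50 from 10 concentrations in singlicate.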

[2] = target: Vascular endothelial growth factor receptor 3 (Homo sapiens, UniProt P35916); experiment: Inhibition of VEGFR3 up to 100 uM
[3] = target: Serine/threonine-protein kinase 26 (Homo sapiens) (UniProt Q9P289); experiment: Inhibition of human MST4 at 10 uM
[4] = target: Tyrosine-protein kinase SYK (Homo sapiens) (UniProt P43405); experiment: Inhibition of human SYK at 10 uM
[5] = target: Serine/threonine-protein kinase pim-3 (Homo sapiens) (UniProt Q86V86); experiment: Inhibition of human PIM3 at 10 uM
[6] = target: Serine/threonine-protein kinase PLK1 (Homo sapiens) (UniProt P53350); experiment: Inhibition of human okadaic acid sensitive PLK1 at 10 uM
[7] = target: Maternal embryonic leucine zipper kinase (Homo sapiens) (UniProt Q14680); experiment: Inhibition of human MELK at 10 uM
[8] = target: Fibroblast growth factor receptor 1 (Homo sapiens) (UniProt P11362); experiment: Inhibition of human FGFR1 at 10 uM
[9] = target: Ephrin type-A receptor 2 (Homo sapiens) (UniProt P29317); experiment: Inhibition of human EPHA2 at 10 uM
Aurora kinase B [10] = target: T1, Aurora kinase B (Homo sapiens, UniProt Q96GD4); experiment: Inhibition of Aurora B up to 100 uM
Procedure, shortened: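 Buffer was HEPES-NaOH pH 7.5 with MgCl2, MnCl2, vanadate, DTT, PEG20000 and 1% DMSO. Run 80 min at 30 °C, quenched with 2% H3PO4, NaCl-washed, then scintillation-counted. IC50 fitted from 10 concentrations tested once each.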

[11] = target: Dual specificity mitogen-activated protein kinase kinase 1 (Oryctolagus cuniculus) (UniProt P29678); experiment: Inhibition of rabbit MKK1 at 10 uM
[12] = target: Mitogen-activated protein kinase 11 (Homo sapiens) (UniProt Q15759); experiment: Inhibition of SAPK2b at 10 uM
[13] = target: Mitogen-activated protein kinase 12 (Homo sapiens) (UniProt P53778); experiment: Inhibition of SAPK3 at 10 uM
[14] = target: Cyclin-dependent kinase 2 (Homo sapiens) (UniProt P24941); experiment: Inhibition of CDK2/cyclin A at 10 uM
[15] = target: Casein kinase I isoform delta (Rattus norvegicus) (UniProt Q06486); experiment: Inhibition of rat CK1delta (1-294) at 10 uM
[16] = target: Serine/threonine-protein kinase Nek6 (Homo sapiens) (UniProt Q9HC98); experiment: Inhibition of NEK6 at 10 uM
[17] = target: Inhibitor of nuclear factor kappa-B kinase subunit beta (Homo sapiens) (UniProt O14920); experiment: Inhibition of IKKb at 10 uM
[18] = target: Myosin light chain kinase, smooth muscle (Homo sapiens) (UniProt Q15746); experiment: Inhibition of smMLCK at 10 uM
[19] = target: MAP kinase-interacting serine/threonine-protein kinase 2 (Homo sapiens) (UniProt Q9HBH9); experiment: Inhibition of MNK2alpha at 10 uM
[20] = Inhibition of PKBbeta S474D mutant at 10 uM
Aurora kinase B [21] = target: T1, Aurora kinase B; experiment: Inhibition of Aurora B at 10 uM
[22] = target: Eukaryotic elongation factor 2 kinase (Homo sapiens) (UniProt O00418); experiment: Inhibition of human EF2K at 10 uM
[23] = target: MAP/microtubule affinity-regulating kinase 3 (Homo sapiens) (UniProt P27448); experiment: Inhibition of human MARK3 at 10 uM
[24] = target: Serine/threonine-protein kinase D1 (Homo sapiens) (UniProt Q15139); experiment: Inhibition of human PKD1 at 10 uM
[25] = target: Dual specificity tyrosine-phosphorylation-regulated kinase 2 (Homo sapiens) (UniProt Q92630); experiment: Inhibition of human DYRK2 at 10 uM
[26] = target: Mitogen-activated protein kinase 9 (Homo sapiens) (UniProt P45984); experiment: Inhibition of human JNK2 at 10 uM
[27] = target: 3-phosphoinositide-dependent protein kinase 1 (PDPK1) (Homo sapiens) (UniProt O15530); experiment: Inhibition of PDK1 (delta 1-51) at 10 uM
[28] = target: Vascular endothelial growth factor receptor 2 (Homo sapiens, UniProt P35968); experiment: Inhibition of VEGFR2 up to 100 uM
[29] = target: Serine/threonine-protein kinase B-raf (Homo sapiens, UniProt P15056, V600E); experiment: Inhibition of BRAF V600E mutant

T1 sequence (Q96GD4 whole entry): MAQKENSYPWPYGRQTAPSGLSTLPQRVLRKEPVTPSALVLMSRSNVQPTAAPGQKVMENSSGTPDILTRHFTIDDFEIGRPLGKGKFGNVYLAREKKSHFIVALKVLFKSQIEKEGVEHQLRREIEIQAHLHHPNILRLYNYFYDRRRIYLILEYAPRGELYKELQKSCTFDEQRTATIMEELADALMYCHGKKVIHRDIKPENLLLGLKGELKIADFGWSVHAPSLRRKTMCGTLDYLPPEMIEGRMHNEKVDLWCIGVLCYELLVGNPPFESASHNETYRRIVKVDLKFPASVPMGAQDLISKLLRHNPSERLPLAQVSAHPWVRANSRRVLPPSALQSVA
Sequence of Myosin light chain kinase, smooth muscle (Homo sapiens) (Q15746 whole entry): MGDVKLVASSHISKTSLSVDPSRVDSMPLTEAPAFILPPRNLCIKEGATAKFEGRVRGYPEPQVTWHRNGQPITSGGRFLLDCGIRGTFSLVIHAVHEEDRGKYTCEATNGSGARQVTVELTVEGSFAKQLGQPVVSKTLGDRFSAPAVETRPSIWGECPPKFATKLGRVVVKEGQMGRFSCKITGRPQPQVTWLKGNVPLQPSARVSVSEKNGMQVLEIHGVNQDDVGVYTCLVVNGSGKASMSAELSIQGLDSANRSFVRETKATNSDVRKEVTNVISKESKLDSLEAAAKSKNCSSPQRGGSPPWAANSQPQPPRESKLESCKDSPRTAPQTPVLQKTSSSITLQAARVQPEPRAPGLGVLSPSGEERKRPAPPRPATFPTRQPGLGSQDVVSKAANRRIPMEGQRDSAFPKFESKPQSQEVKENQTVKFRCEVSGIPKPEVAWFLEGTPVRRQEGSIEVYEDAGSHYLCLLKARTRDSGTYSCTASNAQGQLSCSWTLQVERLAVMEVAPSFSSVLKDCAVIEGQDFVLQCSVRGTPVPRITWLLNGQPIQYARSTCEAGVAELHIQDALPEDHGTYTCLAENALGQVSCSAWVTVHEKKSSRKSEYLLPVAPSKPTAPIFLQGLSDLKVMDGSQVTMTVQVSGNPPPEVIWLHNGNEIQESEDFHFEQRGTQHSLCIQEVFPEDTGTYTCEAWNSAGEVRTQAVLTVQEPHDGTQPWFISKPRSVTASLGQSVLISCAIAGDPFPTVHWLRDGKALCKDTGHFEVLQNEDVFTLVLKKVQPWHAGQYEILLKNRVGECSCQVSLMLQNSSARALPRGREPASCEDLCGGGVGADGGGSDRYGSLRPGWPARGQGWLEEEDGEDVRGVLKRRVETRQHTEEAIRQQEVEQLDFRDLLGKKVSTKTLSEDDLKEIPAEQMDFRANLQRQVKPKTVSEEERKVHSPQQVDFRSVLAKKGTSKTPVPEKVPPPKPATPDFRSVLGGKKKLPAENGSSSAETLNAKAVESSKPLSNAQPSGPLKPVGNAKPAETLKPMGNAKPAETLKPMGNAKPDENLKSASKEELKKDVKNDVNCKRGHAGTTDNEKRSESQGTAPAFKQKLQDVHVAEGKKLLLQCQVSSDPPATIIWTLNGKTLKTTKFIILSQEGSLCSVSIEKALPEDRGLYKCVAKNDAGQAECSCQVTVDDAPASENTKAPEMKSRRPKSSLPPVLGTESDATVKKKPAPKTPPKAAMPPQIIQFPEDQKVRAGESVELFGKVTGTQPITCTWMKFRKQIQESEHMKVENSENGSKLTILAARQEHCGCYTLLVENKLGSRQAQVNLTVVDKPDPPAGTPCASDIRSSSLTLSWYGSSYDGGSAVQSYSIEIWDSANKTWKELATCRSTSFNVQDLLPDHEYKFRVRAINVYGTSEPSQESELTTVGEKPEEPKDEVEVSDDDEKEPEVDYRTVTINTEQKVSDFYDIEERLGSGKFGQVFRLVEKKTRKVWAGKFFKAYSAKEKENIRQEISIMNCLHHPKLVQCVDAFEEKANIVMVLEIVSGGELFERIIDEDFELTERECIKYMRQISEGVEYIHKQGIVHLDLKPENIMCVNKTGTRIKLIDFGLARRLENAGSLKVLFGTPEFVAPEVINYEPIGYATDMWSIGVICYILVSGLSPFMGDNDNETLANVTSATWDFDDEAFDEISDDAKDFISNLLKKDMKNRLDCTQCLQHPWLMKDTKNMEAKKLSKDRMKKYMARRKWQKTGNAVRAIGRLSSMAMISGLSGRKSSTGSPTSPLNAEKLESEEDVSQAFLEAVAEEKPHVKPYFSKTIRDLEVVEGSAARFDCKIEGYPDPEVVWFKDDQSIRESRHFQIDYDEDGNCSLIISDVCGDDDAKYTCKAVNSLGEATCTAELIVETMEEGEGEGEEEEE
Sequence of Vascular endothelial growth factor receptor 2 (P35968 whole entry): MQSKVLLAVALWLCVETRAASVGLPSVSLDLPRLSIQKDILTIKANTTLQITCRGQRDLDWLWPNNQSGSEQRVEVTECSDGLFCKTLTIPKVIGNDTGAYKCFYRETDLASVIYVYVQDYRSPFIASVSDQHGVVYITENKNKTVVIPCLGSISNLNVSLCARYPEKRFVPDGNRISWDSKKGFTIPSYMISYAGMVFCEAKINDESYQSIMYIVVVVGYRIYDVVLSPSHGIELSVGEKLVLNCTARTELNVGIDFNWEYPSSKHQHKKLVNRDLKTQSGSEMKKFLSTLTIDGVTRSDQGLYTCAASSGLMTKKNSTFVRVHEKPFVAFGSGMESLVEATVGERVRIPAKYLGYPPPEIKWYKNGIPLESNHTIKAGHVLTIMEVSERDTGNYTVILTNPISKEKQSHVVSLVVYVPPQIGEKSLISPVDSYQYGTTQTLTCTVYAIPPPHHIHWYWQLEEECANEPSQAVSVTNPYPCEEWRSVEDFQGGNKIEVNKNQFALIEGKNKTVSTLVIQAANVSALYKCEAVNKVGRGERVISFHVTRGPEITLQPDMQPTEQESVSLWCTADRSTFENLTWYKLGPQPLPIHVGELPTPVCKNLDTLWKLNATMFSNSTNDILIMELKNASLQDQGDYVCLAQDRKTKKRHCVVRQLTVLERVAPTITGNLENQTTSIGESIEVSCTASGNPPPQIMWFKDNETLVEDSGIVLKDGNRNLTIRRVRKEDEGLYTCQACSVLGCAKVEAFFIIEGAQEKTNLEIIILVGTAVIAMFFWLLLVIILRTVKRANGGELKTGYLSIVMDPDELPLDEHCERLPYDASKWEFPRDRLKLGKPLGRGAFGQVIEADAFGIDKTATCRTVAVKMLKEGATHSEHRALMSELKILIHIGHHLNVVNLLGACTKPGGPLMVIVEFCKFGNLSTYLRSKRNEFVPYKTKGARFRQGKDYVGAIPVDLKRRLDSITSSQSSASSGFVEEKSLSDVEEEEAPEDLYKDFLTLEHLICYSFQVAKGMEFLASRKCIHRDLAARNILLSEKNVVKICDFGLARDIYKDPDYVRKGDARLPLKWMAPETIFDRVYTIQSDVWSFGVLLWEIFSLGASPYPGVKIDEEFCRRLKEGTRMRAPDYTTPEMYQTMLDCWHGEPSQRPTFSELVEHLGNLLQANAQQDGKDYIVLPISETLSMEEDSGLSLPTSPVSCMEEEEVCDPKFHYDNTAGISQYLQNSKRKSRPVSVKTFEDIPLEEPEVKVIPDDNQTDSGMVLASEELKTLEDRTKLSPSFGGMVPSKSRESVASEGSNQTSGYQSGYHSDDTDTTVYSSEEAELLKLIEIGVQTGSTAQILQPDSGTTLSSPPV
Sequence of Mitogen-activated protein kinase 9 (Homo sapiens) (P45984 whole entry, looked up): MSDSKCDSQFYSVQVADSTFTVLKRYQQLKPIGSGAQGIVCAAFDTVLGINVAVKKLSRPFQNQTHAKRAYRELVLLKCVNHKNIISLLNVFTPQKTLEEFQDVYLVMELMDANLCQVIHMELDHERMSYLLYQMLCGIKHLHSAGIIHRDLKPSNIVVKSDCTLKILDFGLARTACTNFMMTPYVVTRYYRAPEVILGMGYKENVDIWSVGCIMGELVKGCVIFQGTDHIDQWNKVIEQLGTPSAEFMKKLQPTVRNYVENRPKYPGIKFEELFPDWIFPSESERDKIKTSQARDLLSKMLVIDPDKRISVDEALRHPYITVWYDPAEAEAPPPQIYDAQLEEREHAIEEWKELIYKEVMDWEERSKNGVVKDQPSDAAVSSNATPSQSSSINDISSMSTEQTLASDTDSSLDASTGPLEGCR
Sequence of Serine/threonine-protein kinase PLK1 (Homo sapiens) (P53350 whole entry): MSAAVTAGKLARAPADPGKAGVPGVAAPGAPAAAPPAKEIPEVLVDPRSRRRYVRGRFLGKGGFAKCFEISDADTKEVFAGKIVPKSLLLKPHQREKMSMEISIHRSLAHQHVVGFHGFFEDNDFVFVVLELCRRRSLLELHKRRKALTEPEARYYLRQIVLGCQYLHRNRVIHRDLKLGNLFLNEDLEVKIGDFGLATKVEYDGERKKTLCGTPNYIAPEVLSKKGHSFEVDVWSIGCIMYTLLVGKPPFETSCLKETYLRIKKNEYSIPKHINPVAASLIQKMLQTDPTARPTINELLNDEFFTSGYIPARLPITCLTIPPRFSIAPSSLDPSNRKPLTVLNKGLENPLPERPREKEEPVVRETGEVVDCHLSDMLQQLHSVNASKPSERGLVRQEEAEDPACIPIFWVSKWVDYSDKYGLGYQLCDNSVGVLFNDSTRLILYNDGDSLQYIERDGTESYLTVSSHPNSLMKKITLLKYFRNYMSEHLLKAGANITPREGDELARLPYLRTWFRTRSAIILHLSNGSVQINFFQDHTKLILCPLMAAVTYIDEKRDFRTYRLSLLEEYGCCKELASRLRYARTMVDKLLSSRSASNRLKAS
Sequence of Mitogen-activated protein kinase 11 (Homo sapiens) (Q15759 whole entry): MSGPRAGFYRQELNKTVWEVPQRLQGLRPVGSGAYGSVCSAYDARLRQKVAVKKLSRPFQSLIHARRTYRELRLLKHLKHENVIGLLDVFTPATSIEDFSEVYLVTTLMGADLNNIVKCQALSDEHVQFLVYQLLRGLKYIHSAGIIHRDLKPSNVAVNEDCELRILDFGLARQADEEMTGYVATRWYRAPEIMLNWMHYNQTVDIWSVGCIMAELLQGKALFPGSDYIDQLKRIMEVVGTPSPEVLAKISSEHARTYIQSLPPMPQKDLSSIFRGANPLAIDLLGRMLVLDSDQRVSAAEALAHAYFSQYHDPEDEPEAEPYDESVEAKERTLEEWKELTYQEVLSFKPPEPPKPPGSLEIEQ

In the case of `Nc1ncnc2ncn(CC(=O)c3ccccc3)c12`, the inhibition [1] is reported as “inactive” and the inhibition [2] is reported as “inactive”.

In the case of `Nc1ncnc2ncn(CC(=O)c3c[nH]c4ccccc34)c12`, the inhibition [3] is reported as “inactive”, the inhibition [4] is reported as “inactive” and the inhibition [5] is reported as “inactive”. For the same compound, the inhibition [6] was “inactive”, the inhibition [7] was “inactive” and the inhibition [8] was “inactive”. The inhibition [9] was “inactive”, the inhibition (Aurora kinase B [10]) was “inactive” and the inhibition [11] was “inactive”. For the same compound, the inhibition [12] was “inactive”, the inhibition [13] was “inactive” and the inhibition [14] was “inactive”. The inhibition [15] was “inactive”, the inhibition [16] was “inactive” and the inhibition [17] was “inactive”. The inhibition [18] was “inactive”, the inhibition [19] was “inactive” and the inhibition [20] was “inactive”. For the same compound, the inhibition (Aurora kinase B [21]) was “inactive”, the inhibition [22] was “inactive” and the inhibition [23] was “inactive”. For the same compound, the inhibition [24] was “inactive”, the inhibition [25] was “inactive” and the inhibition [26] was “inactive”. The inhibition [27] was “inactive”.

In the case of `Nc1ncnc2c1ncn2CC(=O)c1ccccc1`, the inhibition [28] is reported as “inactive”.

`Nc1ncnc2c1ncn2CC(=O)c1c[nH]c2ccccc12` showed an IC50 [29] of 82 µM.
